From ChEMBL document CHEMBL1141628 (J Med Chem, 2008)
Values after ≈ are worked out from the molar mass of the structure shown.

Experiments:
Cytochrome P450 3A4 [1] = molecular target: T1, Cytochrome P450 3A4 (Homo sapiens, UniProt P08684); experiment: Inhibition of human CYP3A4 using 7-benzyl-trifluoromethyl coumarin; format: ADME
Cytochrome P450 3A4 [2] = molecular target: T1, Cytochrome P450 3A4; experiment: Inhibition of human CYP3A4 using 7-benzyloxyresorufin; format: ADME
Cytochrome P450 2C9 = Cytochrome P450 2C9 (Homo sapiens, UniProt P11712); experiment: Inhibition of human CYP2C9; format: ADME
Cytochrome P450 2C19 = Cytochrome P450 2C19 (Homo sapiens, UniProt P33261); experiment: Inhibition of human CYP2C19; format: ADME
Cytochrome P450 1A2 = molecular target: T2, Cytochrome P450 1A2 (Homo sapiens, UniProt P05177); experiment: Inhibition of human CYP1A2; format: ADME
T2 sequence (P05177 whole entry): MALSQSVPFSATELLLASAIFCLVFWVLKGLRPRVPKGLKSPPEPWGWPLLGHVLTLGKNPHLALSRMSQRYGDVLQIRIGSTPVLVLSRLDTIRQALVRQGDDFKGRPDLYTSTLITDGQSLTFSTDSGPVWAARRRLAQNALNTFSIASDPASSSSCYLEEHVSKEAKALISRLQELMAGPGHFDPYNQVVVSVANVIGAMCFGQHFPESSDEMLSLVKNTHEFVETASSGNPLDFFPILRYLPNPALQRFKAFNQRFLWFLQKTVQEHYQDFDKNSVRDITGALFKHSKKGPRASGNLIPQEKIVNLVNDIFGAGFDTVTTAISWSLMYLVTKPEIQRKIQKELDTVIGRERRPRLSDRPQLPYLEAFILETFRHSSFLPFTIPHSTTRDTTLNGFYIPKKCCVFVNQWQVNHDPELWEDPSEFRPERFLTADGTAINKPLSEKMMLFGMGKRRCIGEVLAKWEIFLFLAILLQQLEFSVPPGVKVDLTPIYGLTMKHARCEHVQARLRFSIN

[3] = AUC (0 to 4 hrs) in mouse at 200 mg/kg, po; format: ADME, organism-based; set-up: time < 4 hr, dose 200 mg/kg, route oral; conditions: plasma
Summary of the method: (§1)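 Oral dosing to female mice, three per dose group, at 50 and 200 mg/kg in PEG400/water (70:30). Plasma levels of the parent drug were measured at 0.5, 1 and 4 h.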

[4] = AUC (0 to 4 hrs) in mouse at 50 mg/kg, po; format: ADME, organism-based; set-up: time < 4 hr, dose 50 mg/kg, route oral; conditions: plasma; summary of the method: as §1
Mus musculus = experiment: Ratio of AUC (0 to 4 hrs) in mouse plasma at 200 mg/kg, po to AUC (0 to 4 hrs) in mouse plasma at 50 mg/kg, po; format: ADME, organism-based; conditions: in vivo; summary of the method: as §1
[5] = Cmax in mouse at 200 mg/kg, po; format: ADME, organism-based; set-up: dose 200 mg/kg, route oral; conditions: in vivo; summary of the method: as §1
[6] = Cmax in mouse at 50 mg/kg, po; format: ADME, organism-based; set-up: dose 50 mg/kg, route oral; conditions: in vivo; summary of the method: as §1
Cytochrome P450 2D6 = Cytochrome P450 2D6 (Homo sapiens, UniProt P10635); experiment: Inhibition of human CYP2D6; format: ADME
[7] = Aqueous solubility at pH 5.8; format: physicochemical
L2987 [8] = experiment: Antitumor activity against human L2987 cells xenografted athymic mouse at 80 mg/kg/day, po after 14 days; format: functional; conditions: L2987, 336 h, read-out: TGI
Summary of the method: (§2)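 L2987 non-small cell lung tumors were grown as xenografts in athymic mice. Once tumors were established at 80–100 mm³, animals were dosed orally once daily for 14 consecutive days. Tumor growth was followed through dosing, and activity was expressed as percent tumor growth inhibition (%TGI).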

L2987 [9] = experiment: Antitumor activity against human L2987 cells xenografted po dosed athymic mouse after 14 days; format: functional, organism-based; summary of the method: as §2
L2987 [10] = experiment: Antitumor activity against human L2987 cells xenografted athymic mouse at 107 mg/kg/day, po after 14 days; format: functional; conditions: L2987, 336 h, read-out: TGI; summary of the method: as §2
[11] = Aqueous solubility at pH 6.5; format: physicochemical

T1 sequence (P08684 whole entry): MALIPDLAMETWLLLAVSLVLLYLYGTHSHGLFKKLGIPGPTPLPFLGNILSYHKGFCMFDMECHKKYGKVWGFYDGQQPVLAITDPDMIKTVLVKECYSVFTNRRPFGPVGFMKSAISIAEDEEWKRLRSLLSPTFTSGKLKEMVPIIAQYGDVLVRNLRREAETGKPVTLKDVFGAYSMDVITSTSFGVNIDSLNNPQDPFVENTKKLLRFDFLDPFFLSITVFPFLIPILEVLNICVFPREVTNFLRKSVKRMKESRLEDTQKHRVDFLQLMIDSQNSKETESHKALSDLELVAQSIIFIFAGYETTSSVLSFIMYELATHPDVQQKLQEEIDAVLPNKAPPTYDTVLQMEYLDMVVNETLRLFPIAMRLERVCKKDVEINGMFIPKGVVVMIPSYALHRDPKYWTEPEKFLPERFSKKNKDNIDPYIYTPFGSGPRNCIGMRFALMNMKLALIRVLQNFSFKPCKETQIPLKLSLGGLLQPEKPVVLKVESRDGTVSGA
Cytochrome P450 2C19, sequence (P33261 whole entry): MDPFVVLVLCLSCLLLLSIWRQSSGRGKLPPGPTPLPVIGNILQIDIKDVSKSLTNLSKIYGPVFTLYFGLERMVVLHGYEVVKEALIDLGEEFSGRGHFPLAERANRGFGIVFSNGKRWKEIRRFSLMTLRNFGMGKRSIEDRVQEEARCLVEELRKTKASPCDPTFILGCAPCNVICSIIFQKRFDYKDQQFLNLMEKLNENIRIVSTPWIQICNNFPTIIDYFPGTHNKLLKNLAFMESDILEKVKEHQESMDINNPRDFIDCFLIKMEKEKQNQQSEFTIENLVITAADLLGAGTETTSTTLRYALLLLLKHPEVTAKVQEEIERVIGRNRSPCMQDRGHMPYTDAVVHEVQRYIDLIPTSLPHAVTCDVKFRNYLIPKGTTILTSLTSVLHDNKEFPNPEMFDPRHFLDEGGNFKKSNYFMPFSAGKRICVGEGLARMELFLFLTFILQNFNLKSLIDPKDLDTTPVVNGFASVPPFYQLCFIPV
Cytochrome P450 2C9, sequence (P11712 whole entry): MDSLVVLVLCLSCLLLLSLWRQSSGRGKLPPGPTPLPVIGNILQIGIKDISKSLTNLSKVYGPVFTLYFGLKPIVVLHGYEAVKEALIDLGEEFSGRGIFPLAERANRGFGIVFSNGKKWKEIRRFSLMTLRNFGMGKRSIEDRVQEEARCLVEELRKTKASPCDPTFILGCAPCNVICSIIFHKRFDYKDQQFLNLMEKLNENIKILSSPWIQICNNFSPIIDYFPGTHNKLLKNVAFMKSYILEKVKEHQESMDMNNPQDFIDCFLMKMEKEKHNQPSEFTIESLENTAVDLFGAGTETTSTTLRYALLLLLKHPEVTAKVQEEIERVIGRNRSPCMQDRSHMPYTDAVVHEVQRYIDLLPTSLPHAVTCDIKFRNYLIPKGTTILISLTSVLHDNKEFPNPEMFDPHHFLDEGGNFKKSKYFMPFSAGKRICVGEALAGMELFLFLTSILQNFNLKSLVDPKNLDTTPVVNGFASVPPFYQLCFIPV
Cytochrome P450 2D6, sequence (P10635 whole entry): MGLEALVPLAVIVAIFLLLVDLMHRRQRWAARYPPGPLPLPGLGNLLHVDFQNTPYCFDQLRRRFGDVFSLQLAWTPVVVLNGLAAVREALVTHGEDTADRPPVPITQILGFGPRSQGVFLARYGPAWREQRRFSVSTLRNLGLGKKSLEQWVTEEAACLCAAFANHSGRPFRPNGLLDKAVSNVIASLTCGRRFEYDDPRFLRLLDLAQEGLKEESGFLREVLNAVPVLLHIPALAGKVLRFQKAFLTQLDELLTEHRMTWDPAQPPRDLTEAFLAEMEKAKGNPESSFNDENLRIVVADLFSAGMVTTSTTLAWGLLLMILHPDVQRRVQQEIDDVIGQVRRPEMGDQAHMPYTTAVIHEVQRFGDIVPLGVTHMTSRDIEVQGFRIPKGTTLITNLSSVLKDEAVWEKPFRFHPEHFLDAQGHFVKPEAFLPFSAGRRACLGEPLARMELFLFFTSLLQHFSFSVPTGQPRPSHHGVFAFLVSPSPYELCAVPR

Compound | IC50 (Cytochrome P450 2C9) [nM] | IC50 (Cytochrome P450 2C19) [nM] | IC50 (Cytochrome P450 1A2) [nM] | AUC(0-t) at 4 h [3] [µM·h] | AUC(0-t) at 4 h [4] [µM·h] | Ratio (Mus musculus) | Cmax [5] [µM] | Cmax [6] [µM] | IC50 (Cytochrome P450 2D6) [nM] | solubility [7] [mg/mL] | solubility [11] [mg/mL] | IC50 (Cytochrome P450 3A4 [1]) [nM] | IC50 (Cytochrome P450 3A4 [2]) [nM] | inhibition in vivo at 80 mg/kg/day (L2987 [8]) [%] | Activity (L2987 [9]) | inhibition in vivo at 107 mg/kg/day (L2987 [10]) [%]
Cc1cc2c(F)c(Oc3ncnn4cc(OC[C@@H](C)OC(=O)CN)c(C)c34)ccc2[nH]1 | 63 | 160 | 3700 | 303 | 69 | 4.4 | 126 | 21 | 12000 | – | – | 160 | 310 | – | – | –
Cc1cc2c(F)c(Oc3ncnn4cc(OC[C@@H](C)O)c(C)c34)ccc2[nH]1 [BRIVANIB] | > 40000 | > 40000 | > 40000 | 52 | 45 | – | 14 | 12 | > 40000 | – | < 0.001 | – | – | – | – | –
Cc1cc2c(F)c(Oc3ncnn4cc(OC[C@@H](C)OC(=O)C(C)(C)N)c(C)c34)ccc2[nH]1 | – | – | – | 213 | 46 | 4.6 | 66 | 15 | – | – | – | – | – | – | – | –

The next lines start with results.

IC50 (Cytochrome P450 2C9) [nM] | IC50 (Cytochrome P450 2C19) [nM] | IC50 (Cytochrome P450 1A2) [nM] | AUC(0-t) at 4 h [3] [µM·h] | AUC(0-t) at 4 h [4] [µM·h] | Ratio (Mus musculus) | Cmax [5] [µM] | Cmax [6] [µM] | IC50 (Cytochrome P450 2D6) [nM] | solubility [7] [mg/mL] | solubility [11] [mg/mL] | Compound | IC50 (Cytochrome P450 3A4 [1]) [nM] | IC50 (Cytochrome P450 3A4 [2]) [nM] | inhibition in vivo at 80 mg/kg/day (L2987 [8]) [%] | Activity (L2987 [9]) | inhibition in vivo at 107 mg/kg/day (L2987 [10]) [%]
2700 | 1800 | 34000 | 451 | 113 | 4 | 152 | 31 | 24000 | – | – | Cc1cc2c(F)c(Oc3ncnn4cc(OC[C@@H](C)OC(=O)C(N)CC(C)C)c(C)c34)ccc2[nH]1 (single isomer, unassigned) | 95 | 370 | – | – | –
9700 | 2100 | > 40000 | 276 | 69 | – | 78 | 21 | 24000 | 73 (≈ 165 mM) | – | Cc1cc2c(F)c(Oc3ncnn4cc(OC[C@@H](C)OC(=O)C(C)N)c(C)c34)ccc2[nH]1 (single isomer, unassigned; 8) | – | – | 85 | Dose-dependent effect | 97
